Data from ChEMBL document CHEMBL1141435, “Serinocyclins A and B, cyclic heptapeptides from Metarhizium anisopliae” (J Nat Prod, 2007).

Legend:
Escherichia coli = test: Antibacterial activity against Escherichia coli at 10 ug/disc after 48 hrs by disc diffusion assay; assay type: functional; settings: read-out: IZ
In short: (§1)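 Target strains grown on nutrient agar plates (9 cm), each spread with 0.6 mL of a 24 h nutrient broth culture and dried 1 h. Samples went onto 7 mm filter paper disks in 10 µL MeOH and were air-dried 1 h before placement. Inhibition zones were checked every 24 h for 4 days. Tetracycline at 10 µg/disk was the positive control, MeOH and formic acid at 10 µL/disk the negatives.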

Bacillus cereus = test: Antibacterial activity against Bacillus cereus at 10 ug/disc after 48 hrs by disc diffusion assay; assay type: functional; settings: read-out: IZ; in short: as §1
Colletotrichum = test: Antifungal activity against Colletotrichum acutatum at 10 ug/disc after 48 hrs by disc diffusion assay; assay type: functional; settings: read-out: IZ
In short: (§2)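 Fungal targets grown on potato dextrose agar plates (9 cm), each spread with 0.6 mL of a conidial suspension (ca. 1 × 10^6 conidia/mL H2O) and dried 1 h. Samples went onto 7 mm filter paper disks in 10 µL MeOH, air-dried 1 h, then placed on the plates. Inhibition zones were read every 24 h for 4 days. Filipin at 10 µg/disk was the positive control, MeOH and formic acid at 10 µL/disk the negatives.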

Botrytis = test: Antifungal activity against Botrytis cinerea at 10 ug/disc after 48 hrs by disc diffusion assay; assay type: functional; settings: read-out: IZ; in short: as §2
Beauveria bassiana = test: Antifungal activity against Beauveria bassiana at 10 ug/disc after 48 hrs by disc diffusion assay; assay type: functional; settings: read-out: IZ; in short: as §2
Saccharomyces cerevisiae = test: Antifungal activity against Saccharomyces cerevisiae at 10 ug/disc after 48 hrs by disc diffusion assay; assay type: functional; settings: read-out: IZ
In short: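 Yeast grown on 1% yeast extract, 2% peptone, 1.5% agar with either 2% dextrose or 2% glycerol. Plates were spread with 0.5 mL of a suspension in H2O adjusted to OD600 0.5 and dried 1 h. Samples went onto 7 mm paper disks in 10 µL MeOH, air-dried 1 h. Zones were read every 24 h for 4 days. Filipin at 10 µg/disk was the positive control, MeOH and formic acid the negatives.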

Aedes aegypti = test: Induction of locomotory deffect in Aedes aegypti Rockefeller larvae after 24 hrs; assay type: functional, organism-based
In short: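 Eggs hatched under vacuum for 30 min and larvae kept at 25 °C in tap water with liver powder suspension. At 24 h posthatch, 7–11 larvae per well of a 24-well plate were placed in 0.9 mL food/water. Treatments were added in 100 µL distilled water, and effects were scored 24 h later.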

Compound | zone of inhibition at 10 µg/disc (Escherichia coli) | zone of inhibition at 10 µg/disc (Bacillus cereus) | zone of inhibition at 10 µg/disc (Colletotrichum) | zone of inhibition at 10 µg/disc (Botrytis) | zone of inhibition at 10 µg/disc (Beauveria bassiana) | zone of inhibition at 10 µg/disc (Saccharomyces cerevisiae) | EC50 (Aedes aegypti)
CCCCC[C@@H](O)[C@H]1C(=O)O[C@H](C)[C@@H](O)/C=C/C=C/C=C/C=C/C=C(\C)[C@@H](O)C[C@H](O)C[C@H](O)C[C@H](O)C[C@H](O)C[C@H](O)C[C@@H]1O [FILIPIN] | > 5 mm | > 5 mm | > 5 mm | > 5 mm | > 5 mm | > 5 mm | –
NCC[C@H](O)C[C@H]1NC(=O)[C@H](CO)NC(=O)[C@@H]2C[C@@H](O)CN2C(=O)C2(CC2)NC(=O)[C@H](CO)NC(=O)[C@@H](CO)NC(=O)CCNC1=O [SERINOCYCLIN A] | – | – | – | – | – | – | 59 ppm
CN(C)[C@@H]1C(O)=C(C(N)=O)C(=O)[C@@]2(O)C(O)=C3C(=O)c4c(O)cccc4[C@@](C)(O)[C@H]3C[C@@H]12 [TETRACYCLINE] | > 5 mm | > 5 mm | > 5 mm | > 5 mm | > 5 mm | > 5 mm | –
